Measured values published in ChEMBL document CHEMBL3085640, “Synthesis and antimicrobial activity of some novel hydrazide, benzochromenone, dihydropyridine, pyrrole, thiazole and thiophene derivatives” (2013).
Converted amounts (≈) assume the structure as drawn. The source made the active and inactive calls. No cut-off for these calls is given here.

Experiments:
Assay type in all cases: functional
Candida albicans [1] = test: Antifungal activity against Candida albicans assessed as growth inhibition after 48 hrs by broth microdilution method
Method in brief: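 MIC by broth microdilution in Sabouraud liquid medium. DMSO stocks are serially diluted two-fold in broth and inoculated with C. albicans. Sealed plates are incubated in a humid chamber at 36 °C for 48 h. The MIC is the lowest concentration without visible turbidity. Run only for compounds giving zones >10 mm.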

Escherichia coli [2] = test: Antibacterial activity against Escherichia coli MTCC 443 assessed as growth inhibition after 24 hrs by broth microdilution method
Method in brief: (§1)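 MIC by broth microdilution in Müller-Hinton broth. DMSO stocks are diluted in broth to give two-fold serial dilutions, and about 10^6 CFU/mL of bacteria is added per well. Sealed plates are incubated in a humid chamber at 36 °C for 24 h. The MIC is the lowest concentration showing no visible turbidity. Run only for compounds giving zones >10 mm.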

Staphylococcus aureus [3] = test: Antibacterial activity against Staphylococcus aureus MTCC 96 assessed as growth inhibition after 24 hrs by broth microdilution method; method in brief: as §1
Candida albicans [4] = test: Antifungal activity against Candida albicans assessed as growth inhibition at 1 mg/mL after 48 hrs by […] method; conditions: read-out: DIZ
Method in brief: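 Sterile filter-paper discs soaked in a 1 mg/mL DMSO solution of the compound are placed on nutrient agar seeded with about 10^4 CFU/mL of C. albicans, in triplicate. Plates are incubated at 36 °C for 48 h. The read-out is the mean diameter of the inhibition zone in mm, with a DMSO-only control.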

Escherichia coli [5] = test: Antibacterial activity against Escherichia coli MTCC 443 assessed as growth inhibition at 1 mg/mL after 24 hrs by […] method; conditions: for zone of inhibition at 1000 µg/mL: MTCC 443, 24 h, read-out: DIZ
Method in brief: (§2)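 Sterile filter-paper discs soaked in a 1 mg/mL DMSO solution of the compound are placed on nutrient agar seeded with about 10^6 CFU/mL of bacteria, in triplicate. Plates are incubated at 36 °C for 24 h. The read-out is the mean diameter of the inhibition zone in mm. DMSO alone serves as the control.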

Staphylococcus aureus [6] = test: Antibacterial activity against Staphylococcus aureus MTCC 96 assessed as growth inhibition at 1 mg/mL after 24 hrs by […] method; conditions: for zone of inhibition at 1000 µg/mL: MTCC 96, 24 h, read-out: DIZ; method in brief: as §2

Row | Structure (SMILES) | MIC (Candida albicans [1]) | MIC (Escherichia coli [2]; MTCC 443, 24 h) | MIC (Staphylococcus aureus [3]; MTCC 96, 24 h) | MIC (Escherichia coli [2]) | MIC (Staphylococcus aureus [3]) | zone of inhibition at 1000 µg/mL (Candida albicans [4]) | zone of inhibition at 1000 µg/mL (Escherichia coli [5]) | zone of inhibition at 1000 µg/mL (Staphylococcus aureus [6]) | growth inhibition (GI) (Escherichia coli [5]) | growth inhibition (GI) (Staphylococcus aureus [6])
1 | C/C(=N\NC(=O)CC#N)c1cc2c(ccc3ccccc32)oc1=O | 250 µg/mL (≈ 783 µM) | 125 µg/mL (≈ 391 µM) | 125 µg/mL (≈ 391 µM) |  |  | 11 mm | 23 mm | 21 mm |  | 
2 | C/C(=N\NC(=O)/C(C#N)=C/c1ccc(Cl)cc1)c1cc2c(ccc3ccccc32)oc1=O | 125 µg/mL (≈ 283 µM) | 250 µg/mL (≈ 566 µM) | 188 µg/mL (≈ 424 µM) |  |  | 17 mm | 17 mm | 23 mm |  | 
3 | Clc1ccccc1C(c1ccccc1)(c1ccccc1)n1ccnc1 [CLOTRIMAZOLE] | 5.8 µg/mL (≈ 16.8 µM) |  |  |  |  | 30 mm |  |  |  | 
4 | CC1(C)S[C@@H]2[C@H](NC(=O)[C@H](N)c3ccccc3)C(=O)N2[C@H]1C(=O)O [AMPICILLIN] |  | 125 µg/mL (≈ 358 µM) | 188 µg/mL (≈ 537 µM) |  |  |  | 27 mm | 25 mm |  | 
5 | C/C(=N\NC(=O)/C(C#N)=C/c1cccnc1)c1cc2c(ccc3ccccc32)oc1=O | 125 µg/mL (≈ 306 µM) | 125 µg/mL (≈ 306 µM) | 125 µg/mL (≈ 306 µM) |  |  | 19 mm | 23 mm | 22 mm |  | 
6 | C/C(=N\NC(=O)/C(C#N)=C/c1ccc(F)cc1)c1cc2c(ccc3ccccc32)oc1=O | 125 µg/mL (≈ 294 µM) | 250 µg/mL (≈ 588 µM) | 125 µg/mL (≈ 294 µM) |  |  | 18 mm | 20 mm | 22 mm |  | 
7 | C/C(=N\NC(=O)/C(C#N)=C/N(C)C)c1cc2c(ccc3ccccc32)oc1=O | 750 µg/mL (≈ 2000 µM) |  |  | inactive | inactive | 7 mm |  |  | inactive | inactive
8 | C/C(=N\NC(=O)/C(C#N)=N/Nc1ccc(C)cc1)c1cc2c(ccc3ccccc32)oc1=O | 125 µg/mL (≈ 286 µM) | 125 µg/mL (≈ 286 µM) | 125 µg/mL (≈ 286 µM) |  |  | 21 mm | 24 mm | 24 mm |  | 
9 | C/C(=N\NC(=O)c1c(N)sc2c1CCCC2)c1cc2c(ccc3ccccc32)oc1=O | 500 µg/mL (≈ 1160 µM) |  | 375 µg/mL (≈ 869 µM) | inactive |  | 9 mm |  | 5 mm | inactive | 
10 | C/C(=N\NC(=O)c1cc2c(ccc3ccccc32)oc1=O)c1cc2c(ccc3ccccc32)oc1=O | 188 µg/mL (≈ 395 µM) | 93.7 µg/mL (≈ 197 µM) | 62.5 µg/mL (≈ 132 µM) |  |  | 20 mm | 28 mm | 27 mm |  | 

The next lines start with results.

Row | MIC (Candida albicans [1]) | MIC (Escherichia coli [2]; MTCC 443, 24 h) | MIC (Staphylococcus aureus [3]; MTCC 96, 24 h) | MIC (Escherichia coli [2]) | MIC (Staphylococcus aureus [3]) | Structure (SMILES) | zone of inhibition at 1000 µg/mL (Candida albicans [4]) | zone of inhibition at 1000 µg/mL (Escherichia coli [5]) | zone of inhibition at 1000 µg/mL (Staphylococcus aureus [6]) | growth inhibition (GI) (Escherichia coli [5]) | growth inhibition (GI) (Staphylococcus aureus [6])
11 | 250 µg/mL (≈ 596 µM) | 250 µg/mL (≈ 596 µM) | 125 µg/mL (≈ 298 µM) |  |  | C/C(=N\N1C(=O)C(C#N)C=C1c1ccccc1)c1cc2c(ccc3ccccc32)oc1=O (configuration not stated) | 13 mm | 16 mm | 13 mm |  | 
12 | 250 µg/mL (≈ 469 µM) | 188 µg/mL (≈ 352 µM) | 250 µg/mL (≈ 469 µM) |  |  | COc1ccc(OC)c(-c2c(C#N)c(O)n(/N=C(\C)c3cc4c(ccc5ccccc54)oc3=O)c(=O)c2C#N)c1 | 10 mm | 20 mm | 13 mm |  | 
13 | 125 µg/mL (≈ 324 µM) | 125 µg/mL (≈ 324 µM) | 375 µg/mL (≈ 973 µM) |  |  | C/C(=N\n1c(N)cc(N)c(C#N)c1=O)c1cc2c(ccc3ccccc32)oc1=O | 18 mm | 23 mm | 8 mm |  | 
14 | 125 µg/mL (≈ 235 µM) | 125 µg/mL (≈ 235 µM) | 125 µg/mL (≈ 235 µM) |  |  | COc1ccc(OC)c(-c2c(C#N)c(N)n(/N=C(\C)c3cc4c(ccc5ccccc54)oc3=O)c(=O)c2C#N)c1 | 18 mm | 23 mm | 23 mm |  | 
15 | 125 µg/mL (≈ 299 µM) |  |  | inactive | inactive | C/C(=N\NC(=O)c1sc(N)c(C#N)c1N)c1cc2c(ccc3ccccc32)oc1=O | 20 mm |  |  | inactive | inactive
16 | 375 µg/mL (≈ 766 µM) | 125 µg/mL (≈ 255 µM) | 125 µg/mL (≈ 255 µM) |  |  | C/C(=N\n1c(N)c(C#N)c(-c2ccc(F)cc2)c(C#N)c1=O)c1cc2c(ccc3ccccc32)oc1=O | 10 mm | 21 mm | 21 mm |  | 
17 | 125 µg/mL (≈ 257 µM) | 93.7 µg/mL (≈ 193 µM) | 125 µg/mL (≈ 257 µM) |  |  | C/C(=N\NC(=O)c1sc(=S)n(-c2ccccc2)c1N)c1cc2c(ccc3ccccc32)oc1=O | 15 mm | 27 mm | 26 mm |  | 
18 | 188 µg/mL (≈ 384 µM) | 125 µg/mL (≈ 256 µM) | 250 µg/mL (≈ 512 µM) |  |  | C/C(=N\n1c(O)c(C#N)c(-c2cccc(O)c2)c(C#N)c1=O)c1cc2c(ccc3ccccc32)oc1=O | 19 mm | 24 mm | 12 mm |  | 
